Scp-1 inhibitor: Scp-1 (human) phosphatase inhibition; Q9GZU7; Recombinant Scp1, phosphopeptide, malachite green phosphate absorbance; inhibition, % at 20 µM; 0.88% of 340,000 active; AID 493091;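 active means inhibition above about 50% at 20 µM, limit read from the data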
Target sequence (Q9GZU7 76-261 limits assumed): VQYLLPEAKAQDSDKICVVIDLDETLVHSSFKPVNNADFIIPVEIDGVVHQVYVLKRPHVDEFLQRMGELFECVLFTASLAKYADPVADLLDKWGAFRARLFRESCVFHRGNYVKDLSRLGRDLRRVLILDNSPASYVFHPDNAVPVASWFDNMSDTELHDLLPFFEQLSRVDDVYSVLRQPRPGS
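Test system – truncated SCP-1 phosphatase (76-261aa) · Reagent – Phosphorylated 17-residue peptide substrate · Incubation – 45 min room-temperature reaction, 5 min colour, 30 min stabiliser · Detection – colorimetric phosphate reagent with accelerator and stabiliser, absorbance at 630 nm · Measure – % inhibition at 20 µM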
STEP block: blocks human striatal-enriched tyrosine phosphatase | P54829 | recombinant STEP, OMFP fluorogenic substrate, fluorescence | inhibition, % at 20 µM | 0.25% of 360,000 active;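 active means inhibition at 20 µM, scaled per plate between control wells, above about 37%, limit read from the data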
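Measure: Control-normalized % inhibition with plate pattern correction | Test system: STEP phosphatase, cell-free reaction | Medium: pH 6.0 Bis-Tris with DTT and Tween 20 | Technique: Fluorescence, 480/540 nm | Times: Reaction 20 min, ambient temperature | Doses: Single compound dose of 20 µM, 1% DMSO final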
LMPTP inh: LMPTP (human) inhibition | P24666 | recombinant LMPTP-A, OMFP fluorogenic substrate, fluorescence intensity | inhibition, % at 20 µM | 0.22% of 360,000 active;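 active means compounds that cut the enzyme signal by at least half of the control window in the single-dose screen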
Target sequence (P24666 whole entry, looked up): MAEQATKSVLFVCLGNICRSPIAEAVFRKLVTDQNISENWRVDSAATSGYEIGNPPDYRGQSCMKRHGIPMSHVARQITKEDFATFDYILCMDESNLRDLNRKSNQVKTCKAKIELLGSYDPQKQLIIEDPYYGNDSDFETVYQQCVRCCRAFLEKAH
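Buffer or medium: Bis-Tris pH 6.0, DTT, detergent; Assay system: LMPTP-A enzyme; Quantity: 0.625 nM enzyme; Detection: endpoint fluorescence intensity; Times: 50 min dark incubation at room temperature; Controls: substrate-only low control, DMSO enzyme-plus-substrate high control; Doses: single 20 µM dose; Read-out: percent inhibition versus substrate-only and uninhibited controls; Reagent: 400 µM OMFP.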
DNMT1 block: DNMT1 (human) enzyme inhibition | P26358 | DNMT1 molecular beacon, Hinp1I cleavage, fluorescence | inhibition (reported as % activation of signal), % at 10 µM | 0.83% of 360,000 active | AID 588458; in the data active means inhibition above about 50%
SUMO1-SIM PPI: SUMO1-SIM interaction modulation | P63165 | SUMO1 binding to a labelled peptide, TR-FRET, 1 h | inhibition, % at 20 µM | 0.33% of 360,000 active | AID 602429; in the data active means inhibition above about 37%
Rpn11 block: blocks the human proteasome subunit Rpn11; human 26S proteasome, Ub4-pepOG fluorescence polarization; 20S core pre-blocked with epoxomicin; inhibition, % at 20 µM; 0.59% of 360,000 active; AID 588493;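 active means inhibition at 20 µM, scaled to each plate's controls, above about 33%, limit read from the data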
Target sequence (O00487 whole entry, looked up): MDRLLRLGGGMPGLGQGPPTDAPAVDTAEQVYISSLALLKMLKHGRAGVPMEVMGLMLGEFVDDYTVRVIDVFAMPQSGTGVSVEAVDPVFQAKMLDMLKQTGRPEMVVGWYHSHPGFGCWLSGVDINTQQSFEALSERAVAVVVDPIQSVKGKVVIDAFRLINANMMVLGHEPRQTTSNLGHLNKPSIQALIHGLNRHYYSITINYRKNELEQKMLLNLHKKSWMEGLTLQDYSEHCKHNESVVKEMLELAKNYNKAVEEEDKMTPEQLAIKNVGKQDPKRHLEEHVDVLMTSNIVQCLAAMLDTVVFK
Rpn11 inh conf: Rpn11 inhibition confirmation, single concentration | shares compounds with Rpn11 block | purified human 26S proteasome, Ub4-pepOG fluorescence polarization; proteasome pretreated with epoxomicin | inhibition, % at 20 µM | 29% of 1,900 active | AID 602318
MMP-2 inh: counter-screen for RPN11 inhibitors: inhibition of human MMP-2. shares compounds with Rpn11 block. recombinant MMP-2, FRET peptide cleavage fluorescence. inhibition, % at 20 µM. 4% of 1,900 active. AID 602330;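 further: human MMP-2 activated beforehand with APMA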
Thrombin FP: counter-screen for RPN11 inhibitors: inhibition of bovine thrombin. shares compounds with Rpn11 block. bovine thrombin cleavage of Ub4-pepOG, fluorescence polarization. inhibition, % at 20 µM. 13% of 1,900 active. AID 602333;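 active means mean inhibition at least 40% at 20 µM, or signal 3 deviations below plate average, so some actives read negative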
Hits are given with their value; 0 = inactive; - = no result shown; + = active, no number. Rows were chosen to be rich in hits. Some 2.3% of all compounds tested hit in one or more screens of this group. Unless noted, no stated cut-off is given here; in the data, active means inhibition above about 40%; inactive means the rest.

SMILES	Scp-1 inhibitor	STEP block	LMPTP inh	DNMT1 block	SUMO1-SIM PPI	Rpn11 block	Rpn11 inh conf	MMP-2 inh	Thrombin FP
Cc1onc(-c2ccccc2)c1C(=O)NCCSCc1ccco1	0	0	0	0	0	0	-	-	-
Cc1ccc(CCNC(=O)c2coc3nc4ccccc4nc23)cc1	0	0	0	0	0	41	0	0	0
CN(C)CCOCCOc1ccccc1-c1ccccc1	0	0	0	0	0	0	-	-	-
CCN(CCCNC(=O)CN(C)S(=O)(=O)c1cccc2nsnc12)c1ccccc1	0	0	0	0	0	0	-	-	-
CN(C(=O)CSC1=NC2C(N=N1)c1cc(Br)ccc1N2C)C1CCCCC1 (centres undefined)	0	0	0	0	0	0	-	-	-
COc1cccc(CNC(=O)C2CCC(=O)N(C3CC3)C2)c1OC (centres undefined)	0	0	0	0	0	0	-	-	-
CS(=O)(=O)c1ccc(C(=O)Nc2ccc(N3CCCC3)cc2)c(Cl)c1	0	0	0	0	0	0	-	-	-
CCC1CCc2sc(C(=O)OCC(=O)N(CCOC)c3c(N)n(Cc4ccccc4)c(=O)[nH]c3=O)cc2C1 (centres undefined)	0	0	0	0	0	0	-	-	-
COc1cccc(CNC(=O)c2ccccc2-c2ccccc2)c1	0	0	0	0	0	0	-	-	-
CC(=O)C1=C(C)NC(SCC(=O)c2ccc(Cl)cc2Cl)=C(C#N)C1c1ccco1 (centres undefined)	0	0	0	0	0	50	0	0	0
COc1ccc(CCN2CC(C(=O)Nc3cccc(C(C)=O)c3)CC2=O)cc1OC (centres undefined)	0	0	0	0	0	0	-	-	-
C=CCN=C(NC#N)SCC(=O)c1cccc(OC)c1	0	0	0	0	0	0	-	-	-
CCCCCCN1C=CC=C/C1=C\C=C(C#N)C#N	0	0	0	0	0	62	0	0	0
Nc1ccc(-n2c(N)c(C(=O)NCc3ccc4c(c3)OCO4)c3nc4ccccc4nc32)cc1	0	0	0	0	0	0	-	-	-
CN1CCN(/N=C/c2ccc(-c3ccc([N+](=O)[O-])cc3Cl)o2)CC1	0	0	0	0	0	60	0	0	0
O=C(NC1CCCCC1)NC1CC2CCCC(C1)N2C1CCCC1 (centres undefined)	0	0	0	0	0	73	0	0	0
CC(OC(=O)c1cc2sccc2n1C)C(=O)NCC1CCCO1 (centres undefined)	0	0	0	0	0	0	-	-	-
COc1cc(/C=C/c2nc3ccccc3c(=O)[nH]2)cc(Cl)c1O	0	0	0	0	0	69	0	0	158
O=C(CCN1C(=O)/C(=C\c2cccs2)SC1=S)Nc1ccccn1	0	0	0	0	0	61	60	0	0
CC1=C(C(=O)O)N2C(=O)C(NC(=O)c3ccccc3Cl)C2SC1 (centres undefined)	0	0	0	0	0	0	-	-	-
COc1cc(/C=C2\N=C3CCCCCN3C2=O)ccc1O	0	0	0	0	0	152	88	0	67
O=C(Nc1ccc(Cl)cc1)/C(=C/c1cccc(O)c1)c1nc2ccccc2s1	0	0	0	0	0	46	0	0	0
CC1=CN2C(=N)/C(=C/c3ccc(Sc4ccc(C)cc4)o3)C(=O)N=C2S1	0	0	0	0	0	48	0	0	0
CCN(CC)S(=O)(=O)c1cccc(NC(=O)COc2ccc(F)cc2Br)c1	0	0	0	0	0	46	0	0	0
O=c1oc2ccccc2cc1-c1ccccc1	0	0	0	0	0	0	-	-	-
SMILES	Scp-1 inhibitor	STEP block	LMPTP inh	DNMT1 block	SUMO1-SIM PPI	Rpn11 block	Rpn11 inh conf	MMP-2 inh	Thrombin FP
CCOC(=O)C1CCCN(C2=NC(=O)/C(=C/c3ccc(O)c(OC)c3)S2)C1 (centres undefined)	0	0	0	0	0	76	43	0	0
CC(=O)NC(c1ccccc1)c1nc(-c2ccc(F)c(Cl)c2)cs1 (centres undefined)	-	0	0	0	0	0	-	-	-
Cn1ncc(Cl)c1C(=O)Nc1cc(C(F)(F)F)ccc1F	0	0	0	0	0	+	0	0	0
O=c1[nH]c2ccccc2nc1NCCN1CCOCC1	0	0	0	0	0	43	0	0	0
COc1ccc(-c2cc(C(=O)Nc3ccc(Br)cc3)no2)cc1	0	0	0	0	0	59	0	0	0
O=[N+]([O-])c1cccc(CON=Cc2ccccc2O)c1	-	0	0	0	0	0	-	-	-
O=C(CSc1nncc2ccccc12)Nc1cccc(C(=O)O)c1	0	0	0	0	0	0	-	-	-
O=C1CC[C@@H]2C[C@@]3(C[C@@H]4CCN1[C@H]24)Nc1cc([N+](=O)[O-])ccc1NC3=NCc1ccccc1	0	0	0	0	0	0	-	-	-
COc1ccc(-c2nc3c4ccccc4ccn3c2Cc2ccccc2)cc1OC	-	0	0	0	0	0	-	-	-
COC(=O)c1ccc(CCc2cc(O)c(Br)cc2O)cc1	0	0	0	0	0	0	-	-	-
CN(C(=O)COC(=O)c1cccc(Cl)c1)C1CCS(=O)(=O)C1 (centres undefined)	0	0	0	0	0	0	-	-	-
CCCN1C(=O)c2cc(C(=O)O)ccc2C1O (centres undefined)	0	0	0	0	0	0	-	-	-
O=C(CCN1C(=O)/C(=C/c2cccs2)SC1=S)Nc1cccc(C(=O)O)c1	0	0	0	0	0	42	47	0	51
CCOC(=O)c1c(NC(=O)C(C)OC(=O)c2ccc(NC(=O)CC#N)cc2)sc2c1CCCC2 (centres undefined)	0	0	0	0	0	53	0	0	0
COc1cc(OC)c(NC(=O)Cc2cccs2)cc1Cl	0	0	0	0	0	0	-	-	-
c1ccc(OCCn2c(-c3ccco3)nc3ccccc32)cc1	0	0	0	0	0	49	0	0	0
CCn1c(SCC(=O)Nc2sc3c(c2C#N)CCCC3)nnc1-c1ccco1	0	0	0	0	0	0	-	-	-
CCCCn1c(N)c(N(CC(C)C)C(=O)c2ccc(N3C(=O)CCC3=O)cc2)c(=O)[nH]c1=O	0	0	0	0	0	0	-	-	-
CCCCC(CC)CNC(=O)C(=O)c1ccccc1NC(C)=O (centres undefined)	0	0	0	0	0	41	0	0	0
CC(=O)c1cccc(NS(=O)(=O)N(C)C)c1	0	0	0	0	0	128	0	0	0
COc1cc(-c2cc(-c3ccc(F)cc3)nc(N)c2C#N)ccc1O	0	0	0	0	0	97	0	0	0

High-throughput results from PubChem BioAssay.
